Screens: PubChem, Broad Institute
Ecoli rRNA inh: selective bacterial rRNA inhibition in E. coli. E. coli WT GFP vs humanized-ribosome RFP mutants, fluorescence, 24 h; active compounds read low; DMSO median 0, no signal -100. GFP signal change (wild-type ribosome), % (concentration not given with the values). 350,000 tested, 1.6% active. AID 720706;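 active = significant combined selectivity score with lowered wild-type GFP, culture density cut under 30%, mutant RFP and density less affected; inactive = any of these conditions unmet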
ERAP1 inh: blocks human ERAP1 aminopeptidase activity. inhibition, % at 10.7 µM. Q9NZ08. 340,000 tested, 0.15% active. recombinant ERAP1, Leu-AMC fluorescence, 60 min;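 active = mean replicate inhibition of at least 30%, or all replicates individually reaching that 30% level; inactive = mean below 30% and not every replicate reaching it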;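 also: 0% = neutral control wells and 100% = L-leucinethiol positive control wells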
S100A4 inh HTS: inhibitors of human S100A4 binding to myosin IIA peptide; S100A4/TAMRA-MyoIIA peptide fluorescence polarization; 360,000 tested, 0.14% active; AID 652163; inhibition, % at 10.7 µM;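 active = mean inhibition of at least 70% across replicates, with every replicate also reaching that level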
Target sequence (P26447 whole entry, looked up): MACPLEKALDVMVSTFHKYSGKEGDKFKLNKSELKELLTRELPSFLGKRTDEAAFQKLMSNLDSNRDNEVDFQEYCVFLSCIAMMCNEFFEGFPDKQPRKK
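Compound dosing: one dose per compound; test system: human S100A4 monomer with TAMRA-labelled myosin IIA peptide; probe or stimulus: TAMRA-labelled myosin IIA heavy-chain peptide probe, 5 nM; medium: HEPES buffer with Ca2+, pH 7.2; schedule: 5 min incubation before reading; benchmarks: neutral control DMSO, positive control TFP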
ARNT TACC3 PPI: ARNT/TACC3 interaction disruption; Q9Y6A5; AlphaScreen His-ARNT PAS-B/GST-TACC3 binding, luminescence; TACC3 fragment carries E629A point mutation; inhibition, % at 9.99 µM; 390,000 tested, 0.66% active; AID 623870;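 active = mean inhibition of replicates at least 50% and at least half of replicates each reaching 50%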;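 also: 0% = complete ARNT plus TACC3 wells and 100% = ARNT alone without TACC3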
Casp6 inh: blocks human caspase-6 cleavage activity; P55212; purified caspase-6, Z-VEID-R110 cleavage fluorescence; 350,000 tested, 0.53% active; inhibition, % at 12.5 µM;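 active = mean inhibition across replicates at least about 35%, with every replicate also reaching that limit, limit read from the data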;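 also: 0% = median of neutral control wells and 100% = no fluorescence left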
Target sequence (P55212 24-179 limits assumed): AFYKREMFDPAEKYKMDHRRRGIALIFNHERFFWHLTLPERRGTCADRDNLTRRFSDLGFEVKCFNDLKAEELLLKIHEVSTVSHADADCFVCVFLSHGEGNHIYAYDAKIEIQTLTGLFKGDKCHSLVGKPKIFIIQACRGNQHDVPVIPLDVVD
Target sequence (P55212 194-293 limits assumed): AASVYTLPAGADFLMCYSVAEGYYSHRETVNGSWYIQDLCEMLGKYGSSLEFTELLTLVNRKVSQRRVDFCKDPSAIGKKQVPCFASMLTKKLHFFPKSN
PGC1a acetyl inh: PGC1a acetylation modulation, inhibitor mode. inhibition, % at 15.6 µM. AID 651687. 350,000 tested, 0.17% active. U2OS PGC1a acetylation, AlphaScreen anti-acetyl-lysine; with virally co-expressed GCN5 acetyltransferase;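 active = every replicate shows inhibition of at least 40%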;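 also: 0% = neutral control wells and 100% = positive control wells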
* hit, by the source's call; ? = inconclusive; / = not tested or not shown; + = active, no number. A selection: hits, their analogues and other compounds. The true share with any hit is near 2.4%.

SMILES | Ecoli rRNA inh | ERAP1 inh | S100A4 inh HTS | ARNT TACC3 PPI | Casp6 inh | PGC1a acetyl inh
Cc1nc(C(=O)NCC(=O)c2ccc(Cl)cc2)c(C(F)(F)F)o1 | 4 | -3 | -5 | -7 | -1 | /
CC(C)NC(=O)Nc1cccc2c1O[C@@H](CN(C)Cc1ccc(C(F)(F)F)cc1)[C@H](C)CN([C@@H](C)CO)C2=O | -3 | -1 | 12 | / | -1 | -11
O=C(N/N=C\C=C\c1ccc([N+](=O)[O-])o1)c1cccs1 | -58 | 1 | -1 | 9 | 56* | /
C[C@H]1CN([C@@H](C)CO)C(=O)c2cccc(NS(C)(=O)=O)c2O[C@H]1CN(C)Cc1ccc2c(c1)OCO2 | 0 | 0 | 3 | 2 | 3 | -3
COc1ccc(S(=O)(=O)Nc2ccc3c(c2)CC(=O)N([C@H](C)CO)C[C@@H](C)[C@@H](CN(C)C(=O)Nc2ccc(F)cc2)O3)cc1 | -1 | / | / | 6 | / | 3
CN(C)C(N)=NCCC[C@H](N)C(=O)O | / | 0 | -3 | + | / | -2
O=C1C=C(Nc2cccnc2)c2ccccc2C1=O | -16 | 2 | 6 | 35* | 96* | /
COc1cccc(N2CCN(c3ncnc4c3[nH]c3ccc(F)cc34)CC2C)c1 (stereo unspecified) | / | / | / | -9 | / | 77*
Cc1ccc(S(=O)(=O)c2c(C)cc(C)nc2Oc2cccc(C(F)(F)F)c2)cc1 | / | / | / | + | / | -32
Nc1nonc1-n1nnc(C(=O)N/N=C/c2ccccc2Cl)c1CSc1ccccc1 | -18* | 1 | -3 | / | -5 | 28
CN(C)CC(=O)Nc1ccc2c(c1)[C@@H]1C[C@H](CC(=O)NC3CCCC3)O[C@@H](CO)[C@@H]1O2 | -2 | -1 | 1 | -2 | -1 | -8
CN(C)CCCNC(=O)C[C@@H]1CC[C@H]2[C@@H](COC[C@H](O)CN2Cc2cccc(Cl)c2)O1 | -4 | 1 | ? | 7 | 1 | 5
O=S(=O)(Nc1cccc(-c2cn3c(n2)SCC3)c1)c1ccc(F)cc1F | -1 | 24 | -2 | 10 | -1 | /
Cc1ccc(-n2c(-c3ccccc3)c[n+]3c2CCc2ccccc2-3)c(C)c1 | -53* | -6 | 1 | 7 | 3 | /
O=C(C[C@@H]1CC[C@@H](NC(=O)Nc2ccc(C(F)(F)F)cc2)[C@H](CO)O1)NCc1cc(F)cc(F)c1 | -3 | 3 | 14 | -2 | 2 | 6
Cc1cc(C(=O)CSc2nnnn2-c2ccc(O)cc2)c(C)n1C | -26* | -1 | -3 | 0 | 4 | -31
C[C@@H]1CN([C@@H](C)CO)C(=O)c2cccc(NC(=O)c3nc4ccccc4s3)c2O[C@H]1CN(C)S(C)(=O)=O | -5 | -2 | 9 | -7 | -2 | -4
O=C(C[C@@H]1CC[C@@H]2[C@H](COC[C@H](O)CN2S(=O)(=O)c2ccccc2)O1)Nc1ccc(-c2ccccc2)cc1 | -1 | 1 | -1 | 7 | 0 | -3
CCNC(=O)C1(C)CCCN(Cc2ccc3ccccc3c2Br)C1 (stereo unspecified) | -56 | -4 | -5 | / | -1 | -8
Cc1ccc2nc(-c3ccc(NC(=O)COCC(=O)O)cc3)sc2c1 | -35* | / | 2 | -3 | 7 | 0
O=c1[nH]c2c(cnn2-c2ccc(Cl)cc2)c(=O)n1-c1cccc(Cl)c1 | -35* | 6 | -2 | -6 | -1 | /
Fc1ccc(-n2cc(-c3ccccc3)c3c(N4CCOCC4)ncnc32)cc1 | -24* | -2 | 3 | 4 | -1 | 3
CC(C)c1c(C(=O)N/N=C/c2c[nH]c3ccccc23)nnn1-c1nonc1N | -18* | 2 | 3 | 6 | 2 | -8
CC1CCN(C2=C(NS(=O)(=O)c3ccccc3)C(=O)c3ccccc3C2=O)CC1 | -24* | 6 | -3 | 13 | 11 | -4
CCCNC(=O)C[C@@H]1C[C@@H]2c3cc(NC(=O)Cc4ccncc4)ccc3O[C@@H]2[C@@H](CO)O1 | 2 | / | / | -8 | / | 0
SMILES | Ecoli rRNA inh | ERAP1 inh | S100A4 inh HTS | ARNT TACC3 PPI | Casp6 inh | PGC1a acetyl inh
Cc1ccc(S(=O)(=O)N2CCN(C(=O)COC(=O)c3ncc(Cl)c(Cl)c3Cl)CC2)c(C)c1 | -23* | -5 | -13 | -7 | -5 | /
COc1ccc(-c2nn(-c3ccccc3)cc2/C=N/O)cc1 | -38* | 0 | 1 | -4 | 3 | /
C[C@@H]1CN([C@H](C)CO)C(=O)c2cc(C#Cc3ccccc3)cnc2O[C@@H]1CN(C)C(=O)C1CC1 | -1 | -5 | 4 | / | 2 | 5
CCCCNC(=O)c1ccc2nc(-c3ccco3)c(-c3ccco3)nc2c1 | -5 | / | 0 | 17 | 72* | 5
C[C@@H]1CCCCO[C@@H](CN(C)C(=O)c2ccccc2)[C@@H](C)CN([C@@H](C)CO)C(=O)c2cc(NS(=O)(=O)c3cccs3)ccc2O1 | 3 | -5 | 5 | -8 | -1 | /
C[C@@H]1CN([C@H](C)CO)C(=O)c2cc(NC(=O)Nc3ccc(F)cc3)ccc2O[C@@H](C)CCCCO[C@@H]1CN(C)C(=O)C1CCCCC1 | 1 | 3 | -7 | -4 | 2 | -3
Cc1noc(C)c1NC(=O)N(C)C[C@@H]1Oc2c(NC(=O)CCCCCC(=O)Nc3ccccc3N)cccc2C(=O)N([C@@H](C)CO)C[C@@H]1C | 4 | / | 24 | / | / | -2
O=C(NCc1ccccc1)c1ncn(Cc2ccccc2)c1C(=O)NCc1ccccc1 | -12 | 1 | -4 | -10 | 3 | /
COc1ccccc1S(=O)(=O)N[C@H]1C=C[C@H](CC(=O)N2CCOCC2)O[C@@H]1CO | -2 | 3 | 3 | -13 | -5 | 4
O=C(Cc1ccc(Cl)cc1)NCCc1ccc(F)cc1 | -24* | / | 2 | / | 1 | 0
COCc1nnc(NC(=O)c2ccc(S(=O)(=O)N3CCOCC3)cc2)o1 | 14 | 3 | -1 | 45* | -3 | /
O=C(NNC(=O)c1ccc2ccccc2c1)c1cccc(Br)c1 | 1 | 4 | 6 | -4 | 0 | -3
CC1(C)SC(=S)N(/N=C/c2ccccc2O)C1N(O)C(=O)Nc1ccccc1 (stereo unspecified) | -16 | 1 | -2 | 48* | -4 | 14
O=C(N[C@@H]1CC[C@@H](CCn2cc(Cc3ccccc3)nn2)O[C@H]1CO)c1cnccn1 | 2 | 2 | 10 | / | 1 | 0
C[C@@H]1CN([C@@H](C)CO)C(=O)c2cc(NS(=O)(=O)c3ccccc3)ccc2O[C@@H](C)CCCCO[C@@H]1CN(C)C(=O)CCCN(C)C | 8 | 0 | -16 | 4 | -3 | 4
C/C=C/c1ccc2c(c1)O[C@@H](CN(C)C(=O)CC)[C@@H](C)CN([C@@H](C)CO)S2(=O)=O | -3 | 0 | 5 | -1 | 1 | -8
N#Cc1c(NC(=O)c2ccc(Br)o2)n(-c2ccccc2)c2nc3ccccc3nc12 | -4 | -10 | -1 | 28 | 46* | -4
